Legend:
[1] = test system: Rattus norvegicus; assay: Percent of Acetylcholine (ACh) released above baseline in rat striatum at the dose of 10 mg/kg p.o. (0-2h); format: functional; conditions: route oral
How it was run: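 Rats dosed orally at 10 mg/kg in 20% HPβCD; microdialysis of striatum measuring ACh release over the 2 h experiment. Stimulation judged against pre-injection baseline, significance p < 0.05 by Duncan's multiple range statistic.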

[2] = biological target: T1, Muscarinic acetylcholine receptor M2 (Homo sapiens, UniProt P08172); assay: Antagonistic activity against muscarinic acetylcholine receptor M2; format: functional
T1 sequence (P08172 whole entry): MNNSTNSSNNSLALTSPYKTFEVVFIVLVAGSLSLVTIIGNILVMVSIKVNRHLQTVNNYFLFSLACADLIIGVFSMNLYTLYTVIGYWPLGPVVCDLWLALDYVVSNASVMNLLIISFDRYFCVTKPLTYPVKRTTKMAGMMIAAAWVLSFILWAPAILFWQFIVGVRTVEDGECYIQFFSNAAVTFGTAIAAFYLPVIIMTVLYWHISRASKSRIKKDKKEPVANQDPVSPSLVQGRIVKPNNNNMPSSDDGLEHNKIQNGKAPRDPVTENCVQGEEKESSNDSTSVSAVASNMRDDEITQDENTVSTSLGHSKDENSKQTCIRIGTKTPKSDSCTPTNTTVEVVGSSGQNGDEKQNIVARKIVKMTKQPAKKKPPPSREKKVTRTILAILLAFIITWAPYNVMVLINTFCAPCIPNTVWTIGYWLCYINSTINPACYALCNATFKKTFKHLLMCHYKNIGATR
How it was run: (§1)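 Muscarinic receptor binding by a method described elsewhere; values are the mean of duplicates (SEM < 15%), each determination performed at least twice. Selectivity expressed as the ratio of M1 or M3 to M2 binding.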

[3] = Pharmacokinetic property at the dose of 10 mg/kg (20% HPbetaCD) concentration in rat (0 to 6 hr) p.o.; conditions: in vivo, po
[4] = biological target: Muscarinic acetylcholine receptors; M1 & M2 (Homo sapiens) (UniProt P11229+P08172); assay: Selectivity ratio of M1 muscarinic receptor to that of M2 muscarinic receptor; format: protein assay; how it was run: as §1
[5] = biological target: Muscarinic acetylcholine receptors; M2 & M3 (Homo sapiens) (UniProt P20309+P08172); assay: Selectivity ratio of M3 muscarinic receptor to that of M2 muscarinic receptor; format: protein assay; how it was run: as §1
[6] = biological target: T1, Muscarinic acetylcholine receptor M2; assay: Antagonistic activity against Muscarinic acetylcholine receptor M2; format: functional; how it was run: as §1

Chain of Muscarinic acetylcholine receptors; M1 & M2 (Homo sapiens) (P11229 whole entry, looked up, one chain of several): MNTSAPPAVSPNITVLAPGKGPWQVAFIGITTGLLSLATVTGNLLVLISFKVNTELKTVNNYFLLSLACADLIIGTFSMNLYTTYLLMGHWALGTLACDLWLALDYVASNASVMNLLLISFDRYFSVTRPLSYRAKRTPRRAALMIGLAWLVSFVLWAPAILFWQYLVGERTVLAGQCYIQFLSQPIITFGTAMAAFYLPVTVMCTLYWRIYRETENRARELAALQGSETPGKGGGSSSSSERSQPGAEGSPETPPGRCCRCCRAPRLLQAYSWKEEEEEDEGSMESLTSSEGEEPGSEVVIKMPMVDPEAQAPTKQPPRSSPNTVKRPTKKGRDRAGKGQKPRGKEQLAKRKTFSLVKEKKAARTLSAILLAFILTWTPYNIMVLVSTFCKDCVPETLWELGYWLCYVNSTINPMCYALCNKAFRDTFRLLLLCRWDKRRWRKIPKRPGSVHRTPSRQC
Chain of Muscarinic acetylcholine receptors; M2 & M3 (Homo sapiens) (P20309 whole entry, looked up, one chain of several): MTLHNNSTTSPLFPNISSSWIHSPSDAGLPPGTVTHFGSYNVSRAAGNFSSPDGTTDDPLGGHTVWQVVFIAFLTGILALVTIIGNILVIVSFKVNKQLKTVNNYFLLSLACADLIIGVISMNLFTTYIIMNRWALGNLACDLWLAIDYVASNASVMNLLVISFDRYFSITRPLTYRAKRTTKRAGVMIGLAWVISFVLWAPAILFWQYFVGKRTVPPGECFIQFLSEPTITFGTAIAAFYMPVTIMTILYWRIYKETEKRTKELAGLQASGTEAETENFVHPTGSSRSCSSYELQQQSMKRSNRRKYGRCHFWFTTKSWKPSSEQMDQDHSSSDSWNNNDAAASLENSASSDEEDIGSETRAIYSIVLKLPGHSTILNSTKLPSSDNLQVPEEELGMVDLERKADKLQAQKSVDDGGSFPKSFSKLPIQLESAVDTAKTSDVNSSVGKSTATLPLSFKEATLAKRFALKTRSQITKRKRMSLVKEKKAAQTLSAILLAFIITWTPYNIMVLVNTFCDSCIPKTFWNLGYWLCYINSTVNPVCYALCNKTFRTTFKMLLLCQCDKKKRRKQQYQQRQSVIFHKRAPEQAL

| Ki [2] [pM] | Ki [6] [pM] | SMILES | MD [1] [%] | other results |
| --- | --- | --- | --- | --- |
| 200 | – | COc1ccc(S(=O)(=O)c2ccc(C3(C4CCN(C5CCN(C(=O)c6cccc7c(F)cccc67)CC5)CC4)OCCO3)cc2)cc1 | 140 | AUC at 6 h [3]: 130 ng·h/mL |
| – | 33300 | CCCS(=O)(=O)N1CCC(N2CCC(C3(c4ccc(S(=O)(=O)c5ccc(OC)cc5)cc4)OCCO3)CC2)CC1 | – | Selectivity ratio [4]: 18.3; Selectivity ratio [5]: 25.3 |
| – | 230 | COc1ccc(S(=O)(=O)c2ccc(C3(C4CCN(C5CCN(C(=O)c6cccc7c(F)cc(F)cc67)CC5)CC4)OCCO3)cc2)cc1 | 133 | AUC at 6 h [3]: 367 ng·h/mL |
| 1200 | – | COc1ccc(S(=O)(=O)c2ccc(C3(C4CCN(C5CCN(C(=O)c6cccc7ccc(F)cc67)CC5)CC4)OCCO3)cc2)cc1 | – | – |
| 1400 | – | COc1ccc(S(=O)(=O)c2ccc(C3(C4CCN(C5CCN(C(=O)c6cccc7cc(Cl)ccc67)CC5)CC4)OCCO3)cc2)cc1 | – | – |
| 510 | – | COc1ccc(S(=O)(=O)c2ccc(C3(C4CCN(C5CCN(C(=O)c6ccc(F)c7ccccc67)CC5)CC4)OCCO3)cc2)cc1 | 180 | – |
| 140 | – | COc1ccc(S(=O)(=O)c2ccc(C3(C4CCN(C5CCN(C(=O)c6cccc7ccccc67)CC5)CC4)OCCO3)cc2)cc1 | – | – |
| 510 | – | COc1ccc(S(=O)(=O)c2ccc(C3(C4CCN(C5CCN(C(=O)c6cccc7c(Br)cccc67)CC5)CC4)OCCO3)cc2)cc1 | 125 | AUC at 6 h [3]: 702 ng·h/mL |
| 810 | – | COc1ccc(S(=O)(=O)c2ccc(C3(C4CCN(C5CCN(C(=O)c6cccc7cc(F)ccc67)CC5)CC4)OCCO3)cc2)cc1 | – | – |
| – | – | CCCS(=O)(=O)N1CCC(N2CCC(C3(c4ccc(S(=O)(=O)c5ccc6c(c5)OCO6)cc4)OCCO3)CC2)CC1 | – | Selectivity ratio [4]: 102; Selectivity ratio [5]: 93 |
| – | 290 | COc1ccc(S(=O)(=O)c2ccc(C3(C4CCN(C5CCN(C(=O)c6cccc7c(F)ccc(F)c67)CC5)CC4)OCCO3)cc2)cc1 | 120 | – |
| – | 990 | COc1ccc(S(=O)(=O)c2ccc(C3(C4CCN(C5CCN(C(=O)c6cccc7cccc(F)c67)CC5)CC4)OCCO3)cc2)cc1 | – | – |

Source: ChEMBL document CHEMBL1133934, “Metabolic stabilization of benzylidene ketal M(2) muscarinic receptor antagonists via halonaphthoic acid substitution” (Bioorg Med Chem Lett, 2001)
